Experimental data: ChEMBL document CHEMBL4813913, “In vitro identification of imidazo[1,2-a]pyrazine-based antileishmanial agents and evaluation of L. major casein kinase 1 inhibition” (Eur J Med Chem, 2021); call rule not given here

How the values were obtained:
Leishmania infantum = assay: Antileishmanial activity against amastigote stage of Leishmania infantum (MHOM/FR/2008/LEM5700) infected in mouse RAW264.7 cells assessed as reduction in parasitic proliferation measured by SYBR Green 1 dye based fluorescence assay; assay type: functional, organism-based; conditions: MHOM/FR/2008/LEM5700, RAW264.7
Summary of the method: (§1)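 RAW 264.7 macrophages seeded at 100,000 cells/well in DMEM with 10% heat-inactivated FBS, 24 h at 37 °C, 5% CO₂. Infected with plateau-phase promastigotes (parasite:macrophage 16:1) for 24 h. Compounds serially diluted, final 391 nM–100 μM. Amastigote viability read by SYBR Green I after lysis and 3 freeze-thaw cycles. IC50 by nonlinear regression against excipient-treated controls. Miltefosine reference.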

Leishmania braziliensis = assay: Antileishmanial activity against amastigote stage of Leishmania braziliensis (MHOM/BR/75/M2903b) infected in mouse RAW264.7 cells assessed as reduction in parasitic proliferation measured by SYBR Green 1 dye based fluorescence assay; assay type: functional, organism-based; summary of the method: as §1
Aurora kinase B = Aurora kinase B (Homo sapiens, UniProt Q96GD4); assay: Inhibition of recombinant human AURKB expressed in baculovirus infected Sf9 cells using MBP as substrate in presence of [gamma-33P]ATP measured by radiometric assay
Aurora kinase B, sequence (Q96GD4 whole entry): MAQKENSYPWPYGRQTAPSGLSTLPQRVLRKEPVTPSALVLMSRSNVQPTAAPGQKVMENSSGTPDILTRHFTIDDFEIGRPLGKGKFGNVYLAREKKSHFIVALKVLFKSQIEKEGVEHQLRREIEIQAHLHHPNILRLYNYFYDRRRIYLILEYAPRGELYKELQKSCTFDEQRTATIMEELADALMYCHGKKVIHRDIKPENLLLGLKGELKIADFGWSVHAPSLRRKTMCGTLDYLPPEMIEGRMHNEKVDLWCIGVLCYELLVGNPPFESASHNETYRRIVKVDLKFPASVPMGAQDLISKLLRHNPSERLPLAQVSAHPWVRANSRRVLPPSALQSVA

Leishmania donovani = assay: Antileishmanial activity against amastigote stage of Leishmania donovani (MHOM/ET/67/HU3) infected in mouse RAW264.7 cells assessed as reduction in parasitic proliferation measured by SYBR Green 1 dye based fluorescence assay; assay type: functional, organism-based; conditions: MHOM/ET/67/HU3, RAW264.7; summary of the method: as §1
Leishmania amazonensis = assay: Antileishmanial activity against amastigote stage Leishmania amazonensis (MHOM/BR/73/M2269) infected in mouse RAW264.7 cells assessed as reduction in parasitic proliferation measured by SYBR Green 1 dye based fluorescence assay; assay type: functional, organism-based; conditions: MHOM/BR/73/M2269, RAW264.7; summary of the method: as §1
[1] = biological target: Dual specificity tyrosine-phosphorylation-regulated kinase 1A (Rattus norvegicus, UniProt Q63470); assay: Inhibition of recombinant rat DYRK1A (1 to 499 ) expressed in bacterial expression system using KKISGRLSPIMTEQ as substrate in presence of [gamma-33P]ATP measured by radiometric assay; conditions: for inhibition (INH): rat
[2] = Selectivity index, ratio of CC50 for human MRC5 cells to IC50 for amastigote stage of Leishmania braziliensis (MHOM/BR/75/M2903b) infected in mouse RAW264.7 cells; assay type: toxicity, cell-based; conditions: read-out: Ratio CC50/IC50
Summary of the method: (§2)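 Selectivity index is CC50 on RAW 264.7 or MRC-5 cells divided by IC50 on intracellular amastigotes.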

CDK9/cyclin T1 = CDK9/cyclin T1 (Homo sapiens, UniProt P50750); assay: Inhibition of human recombinant CDK9/CyclinT expressed in baculovirus infected Sf9 cells using YSPTSPSYSPTSPSYSPTSPSKKK as substrate in presence of [gamma-33P]ATP by radiometric assay
CDK9/cyclin T1, sequence (O60563 whole entry): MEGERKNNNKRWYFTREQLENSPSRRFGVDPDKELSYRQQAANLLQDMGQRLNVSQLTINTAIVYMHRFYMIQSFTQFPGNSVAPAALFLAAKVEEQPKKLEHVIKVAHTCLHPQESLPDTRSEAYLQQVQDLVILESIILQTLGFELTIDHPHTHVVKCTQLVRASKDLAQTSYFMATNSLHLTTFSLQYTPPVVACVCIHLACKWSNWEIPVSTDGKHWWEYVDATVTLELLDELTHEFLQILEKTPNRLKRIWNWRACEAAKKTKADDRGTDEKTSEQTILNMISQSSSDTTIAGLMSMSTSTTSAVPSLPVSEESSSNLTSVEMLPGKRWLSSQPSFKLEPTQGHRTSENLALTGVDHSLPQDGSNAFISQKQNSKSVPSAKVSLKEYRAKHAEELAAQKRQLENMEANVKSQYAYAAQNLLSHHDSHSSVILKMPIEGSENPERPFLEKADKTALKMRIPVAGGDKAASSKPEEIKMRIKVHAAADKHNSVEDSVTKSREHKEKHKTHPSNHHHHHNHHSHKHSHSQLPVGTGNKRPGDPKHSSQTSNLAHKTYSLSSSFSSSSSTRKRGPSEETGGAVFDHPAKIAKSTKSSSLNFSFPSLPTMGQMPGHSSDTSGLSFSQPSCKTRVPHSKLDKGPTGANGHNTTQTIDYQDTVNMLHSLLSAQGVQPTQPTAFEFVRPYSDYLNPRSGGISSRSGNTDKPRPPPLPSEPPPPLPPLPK
CDK9/cyclin T1, sequence (P50750 whole entry): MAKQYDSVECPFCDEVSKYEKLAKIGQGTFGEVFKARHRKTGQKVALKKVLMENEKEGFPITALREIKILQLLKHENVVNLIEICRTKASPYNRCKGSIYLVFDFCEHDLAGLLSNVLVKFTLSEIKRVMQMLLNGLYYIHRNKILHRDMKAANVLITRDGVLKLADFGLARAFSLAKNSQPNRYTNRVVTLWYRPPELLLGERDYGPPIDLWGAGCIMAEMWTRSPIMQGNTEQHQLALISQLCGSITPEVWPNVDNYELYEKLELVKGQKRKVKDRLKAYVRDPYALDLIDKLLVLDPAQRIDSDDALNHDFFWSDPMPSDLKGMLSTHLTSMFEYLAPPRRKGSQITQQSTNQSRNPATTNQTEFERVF

[3] = biological target: Receptor-interacting serine/threonine-protein kinase 3 (Homo sapiens, UniProt Q9Y572); assay: Inhibition of recombinant human RIPK3 expressed in baculovirus infected Sf9 cells using MBP as substrate in presence of [gamma-33P]ATP by radiometric assay
Receptor-interacting serine/threonine-protein kinase 3, sequence (Q9Y572 whole entry): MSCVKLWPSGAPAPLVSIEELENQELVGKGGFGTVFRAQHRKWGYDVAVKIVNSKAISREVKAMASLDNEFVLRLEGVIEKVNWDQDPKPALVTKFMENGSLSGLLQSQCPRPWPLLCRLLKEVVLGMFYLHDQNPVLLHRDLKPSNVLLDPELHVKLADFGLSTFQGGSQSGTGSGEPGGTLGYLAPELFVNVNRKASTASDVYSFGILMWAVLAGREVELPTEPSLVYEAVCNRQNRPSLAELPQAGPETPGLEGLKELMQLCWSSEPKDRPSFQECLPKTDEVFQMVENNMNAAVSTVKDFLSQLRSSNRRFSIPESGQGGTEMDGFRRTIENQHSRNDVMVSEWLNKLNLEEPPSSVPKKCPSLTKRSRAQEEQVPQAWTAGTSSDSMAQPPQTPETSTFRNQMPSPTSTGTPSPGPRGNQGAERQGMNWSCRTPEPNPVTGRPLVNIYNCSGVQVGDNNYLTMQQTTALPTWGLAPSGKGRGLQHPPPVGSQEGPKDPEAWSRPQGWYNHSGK

[4] = Inhibition of recombinant Leishmania major CK1.2 expressed in bacterial expression system using RRKHAAIGSpAYSITA as substrate in presence of [gamma-33P]ATP by radiometric assay
[5] = Toxicity against Galleria mellonella larva assessed as cuticular darkening at 50 mg/kg measured for 7 days; assay type: organism-based; conditions: in vivo, 168 h, time 7 day
Summary of the method: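 G. mellonella larvae (6th stage, 260–320 mg), groups of ten. Injected in the 4th left pro-leg with 10 μL at 10–50 mg/kg; controls got PBS/DMSO (DMSO <40%). Kept in the dark at 37 °C. Survival and cuticular darkening scored daily for 7 days; death taken as no movement on stimulus. Kaplan-Meier with log-rank test; two independent experiments.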

[6] = Selectivity index, ratio of CC50 for mouse RAW264.7 cells to IC50 for amastigote stage of Leishmania amazonensis (MHOM/BR/73/M2269) infected in mouse RAW264.7 cells; assay type: toxicity, cell-based; conditions: read-out: Ratio CC50/IC50; summary of the method: as §2
[7] = Selectivity index, ratio of CC50 for human MRC5 cells to IC50 for amastigote stage of Leishmania donovani (MHOM/ET/67/HU3) infected in mouse RAW264.7 cells; assay type: toxicity, cell-based; conditions: read-out: Ratio CC50/IC50; summary of the method: as §2
[8] = Selectivity index, ratio of CC50 for human MRC5 cells to IC50 for amastigote stage of Leishmania infantum (MHOM/FR/2008/LEM5700) infected in mouse RAW264.7 cells; assay type: toxicity, cell-based; conditions: read-out: Ratio CC50/IC50; summary of the method: as §2

SMILES	IC50 (Leishmania infantum) [µM]	IC50 (Leishmania braziliensis) [µM]	inhibition (INH) (Aurora kinase B)	IC50 (Leishmania donovani) [µM]	IC50 (Leishmania amazonensis) [µM]	inhibition (INH) [1]	selectivity ratio [2]	IC50 (CDK9/cyclin T1) [µM]	inhibition (INH) [3]	IC50 [4] [µM]	Activity [5]	selectivity ratio [6]	selectivity ratio [7]	selectivity ratio [8]	IC50 [1] [µM]
CSc1nccc(-c2c(-c3ccc(F)cc3)nc3c(Cl)nccn23)n1	> 100	74	Not Active	> 100	> 100	Not Active	1.1	> 10	Not Active	> 10	Non-Toxic				
CN(C)c1nccn2c(-c3ccnc(N)n3)c(-c3ccccc3)nc12	> 100	56.5	Not Active	> 100	23.4	Not Active	1	> 10	Not Active	0.035	Non-Toxic	1.9			
CN(C)c1nccn2c(-c3ccnc(N)n3)c(-c3ccc(F)cc3)nc12	6.55	24.3	Not Active	9.97	6.12	Not Active	4.1	> 10	Not Active	0.042	Non-Toxic	6.9	10	15.2	
CSc1nccc(-c2c(-c3ccccc3)nc3c(N(C)C)nccn23)n1	12.5	45.6	Not Active	17.6	5.99	Not Active	1.8	> 10	Not Active	3.5	Non-Toxic	5.6	4.6	6.5	
CSc1nccc(-c2c(-c3ccccc3)nc3c(Cl)nccn23)n1	1.93	17.7	Not Active	9.82	3.2	Not Active	1.9	> 10	Not Active	5	Non-Toxic	15.8	3.4	17.3	
CSc1nccc(-c2c(-c3ccc(F)cc3)nc3c(N(C)C)nccn23)n1	6.2	63.5	Not Active	10.4	12.5	Not Active	1.1	> 10	Not Active	1	Non-Toxic	2.9	6.4	10.8	
CSc1nccc(-c2c(-c3ccc(F)cc3)nc3c(N)nccn23)n1	> 12.5	> 12.5	Not Active	> 12.5	> 12.5		1.5	> 10	Not Active	0.65	Non-Toxic	> 0.9	1.5	1.5	2
